# Columns and labels:
# [1] = Cytotoxicity against human ECA109 cells after 48 hrs by MTT assay; format: functional, cell-based; settings: ECa-109, 48 h
# Outline: (§1)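 MTT viability assay: cells exposed to compound for 48 h, MTT in RPMI-1640 added for a further 4 h at 37 °C, formazan dissolved in DMSO, absorbance at 570 nm. Triplicate wells, three independent experiments; IC50 (50% viability inhibition) computed by dose-effect analysis and reported as mean of three experiments. CA-4 as positive control.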
# PC-3 = experiment: Cytotoxicity against human PC3 cells after 48 hrs by MTT assay; format: functional, cell-based; settings: PC-3, 48 h; outline: as §1
# A549 = experiment: Cytotoxicity against human A549 cells after 48 hrs by MTT assay; format: functional, cell-based; settings: A549, 48 h; outline: as §1
# K562 = experiment: Cytotoxicity against human K562 cells after 48 hrs by MTT assay; format: functional, cell-based; settings: K562, 48 h; outline: as §1
# SMMC-7721 [2] = experiment: Cytotoxicity against human SMMC7721 cells after 48 hrs by MTT assay; format: functional, cell-based; settings: SMMC-7721, 48 h; outline: as §1
# SMMC-7721 [3] = experiment: Cell cycle arrest in human SMMC7721 cells assessed as accumulation at S phase at 1 uM after 24 hrs by propidium iodide staining-based FACS analysis; format: functional
# Outline: (§2)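 SMMC-7721 cells (5 × 10⁴/mL) exposed 24 h to graded concentrations (0.01–1.0 µM) alongside DMSO and CA-4 controls; washed twice in PBS, fixed in 75% ethanol at −20 °C, RNase-treated at 37 °C for 0.5 h, stained with propidium iodide at 4 °C for 15 min, then analysed by flow cytometry for G2/M and S fractions.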
# SMMC-7721 [4] = experiment: Induction of apoptosis in human SMMC7721 cells at 0.1 uM after 48 hrs; format: functional
# SMMC-7721 [5] = experiment: Induction of apoptosis in human SMMC7721 cells at 1 uM after 48 hrs; format: functional
# SMMC-7721 [6] = experiment: Cell cycle arrest in human SMMC7721 cells assessed as accumulation at G2/M phase at 0.1 uM after 24 hrs by propidium iodide staining-based FACS analysis; format: functional; outline: as §2
# SMMC-7721 [7] = experiment: Induction of apoptosis in human SMMC7721 cells at 0.5 uM after 48 hrs; format: functional
# SMMC-7721 [8] = experiment: Cell cycle arrest in human SMMC7721 cells assessed as accumulation at G2/M phase at 1 uM after 24 hrs by propidium iodide staining-based FACS analysis; format: functional; outline: as §2
# SMMC-7721 [9] = experiment: Cell cycle arrest in human SMMC7721 cells assessed as accumulation at S phase at 0.1 uM after 24 hrs by propidium iodide staining-based FACS analysis; format: functional; outline: as §2
# [10] = Inhibition of bovine tubulin polymerization by fluorescent plate reader analysis; design: species or system Bos taurus
IC50 [10],Compound,IC50 [1],IC50 (PC-3),IC50 (A549),IC50 (K562),IC50 (SMMC-7721 [2]),Activity (SMMC-7721 [3]),Activity (SMMC-7721 [4]),Activity (SMMC-7721 [5]),Activity (SMMC-7721 [6]),Activity (SMMC-7721 [7]),Activity (SMMC-7721 [8]),Activity (SMMC-7721 [9])
–,COc1ccc(-c2noc(N)c2-c2cc(OC)c(OC)c(OC)c2)cc1O,> 50 µM,> 50 µM,> 50 µM,–,–,–,–,–,–,–,–,–
–,COc1ccc(-c2c(-c3cc(OC)c(OC)c(OC)c3)noc2N)cc1OC,20.6 µM,21.1 µM,> 50 µM,1270 nM,> 50 µM,–,–,–,–,–,–,–
–,COc1ccc(-c2c(-c3cc(OC)c(OC)c(OC)c3)noc2NC(C)=O)cc1OC,17.7 µM,> 50 µM,19.8 µM,3710 nM,46.3 µM,–,–,–,–,–,–,–
–,COc1cc(-c2noc(N)c2-c2cc(OC)c(OC)c(OC)c2)cc(OC)c1OC,> 50 µM,> 50 µM,> 50 µM,3650 nM,> 50 µM,–,–,–,–,–,–,–
–,COc1ccc(-c2noc(N)c2-c2cc(OC)c(OC)c(OC)c2)cc1OCc1ccccc1,> 50 µM,> 50 µM,38.2 µM,–,–,–,–,–,–,–,–,–
–,COc1cc(-c2noc(NC(C)=O)c2-c2cc(OC)c(OC)c(OC)c2)cc(OC)c1OC,13.9 µM,14.9 µM,21.1 µM,3970 nM,24.6 µM,–,–,–,–,–,–,–
–,COc1ccc(-c2noc(NC(C)=O)c2-c2cc(OC)c(OC)c(OC)c2)cc1OCc1ccccc1,> 50 µM,> 50 µM,> 50 µM,–,–,–,–,–,–,–,–,–
–,COc1ccc(-c2c(-c3cc(OC)c(OC)c(OC)c3)noc2NC(C)=O)cc1,10.8 µM,> 50 µM,10.7 µM,380 nM,> 50 µM,–,–,–,–,–,–,–
–,COc1cc(-c2noc(NC(C)=O)c2-c2ccc(Cl)cc2)cc(OC)c1OC,9.53 µM,1.91 µM,24.9 µM,3620 nM,> 50 µM,–,–,–,–,–,–,–
–,COc1ccc(-c2noc(NC(C)=O)c2-c2cc(OC)c(OC)c(OC)c2)cc1OC,> 50 µM,> 50 µM,> 50 µM,8750 nM,> 50 µM,–,–,–,–,–,–,–
2100 nM,COc1ccc(-c2c(-c3cc(OC)c(OC)c(OC)c3)noc2N(C(C)=O)C(C)=O)cc1,0.39 µM,0.36 µM,0.43 µM,68 nM,1.36 µM,24.3%,37%,72%,41.5%,70%,70%,50.4%
–,COc1ccc(-c2noc(N)c2-c2cc(OC)c(OC)c(OC)c2)cc1OC,1.66 µM,> 50 µM,> 50 µM,1400 nM,> 50 µM,–,–,–,–,–,–,–
–,COc1ccc(-c2c(-c3cc(OC)c(OC)c(OC)c3)noc2N(C(C)=O)C(C)=O)cc1OC,> 50 µM,> 50 µM,> 50 µM,4290 nM,> 50 µM,–,–,–,–,–,–,–
–,COc1ccc(-c2noc(NC(C)=O)c2-c2cc(OC)c(OC)c(OC)c2)cc1,> 50 µM,> 50 µM,> 50 µM,1000 nM,> 50 µM,–,–,–,–,–,–,–
1800 nM,COc1ccc(-c2c(-c3cc(OC)c(OC)c(OC)c3)noc2N)cc1,5.84 µM,3.03 µM,4.49 µM,40 nM,12 µM,–,–,–,–,–,–,–
–,COc1cc(-c2noc(N(C(C)=O)C(C)=O)c2-c2ccc(Cl)cc2)cc(OC)c1OC,39.8 µM,2.63 µM,> 50 µM,3960 nM,> 50 µM,–,–,–,–,–,–,–
–,COc1ccc(-c2noc(N)c2-c2cc(OC)c(OC)c(OC)c2)cc1,9.82 µM,15 µM,21.8 µM,22 nM,39.8 µM,–,–,–,–,–,–,–
–,COc1ccc(-c2noc(NC(C)=O)c2-c2cc(OC)c(OC)c(OC)c2)cc1O,> 50 µM,> 50 µM,> 50 µM,–,–,–,–,–,–,–,–,–
–,COc1cc(-c2noc(N)c2-c2ccc(Cl)cc2)cc(OC)c1OC,> 50 µM,> 50 µM,> 50 µM,640 nM,> 50 µM,–,–,–,–,–,–,–
–,COc1ccc(/C=C\c2cc(OC)c(OC)c(OC)c2)cc1O [COMBRETASTATIN A4],4.5 µM,5.4 µM,0.42 µM,46 nM,3.22 µM,–,–,–,–,–,–,–
